Laboratory results published in ChEMBL document CHEMBL1125316, “New hydroxyethylamine HIV protease inhibitors that suppress viral replication” (J Med Chem, 1992).
Converted amounts (≈) assume the structure as drawn. The source made the active and inactive calls. No cut-off for these calls is given here. Starred links: 1 amine or outer side, 2 acyl side, 3 side chain; linkers in the order of their positions; H or OH if unused. Non-standard residues stand in square brackets, D forms with d. Residues, ends and D or L forms follow the SMILES beside them. ξ: configuration not given here. *: point of attachment. Pheψ(R-CH(OH)CH2N)Pro = O=C([C@@H]1CCCN1C[C@@H](O)[C@H](Cc1ccccc1)N[*:1])[*:2]; Pheψ(R-CHOHCH2N)ξPro = O=C(C1CCCN1C[C@@H](O)[C@H](Cc1ccccc1)N[*:1])[*:2]; Phe(3-Ph) = N[C@@H](Cc1cccc(-c2ccccc2)c1)C(=O)O; Bip = N[C@@H](Cc1ccc(-c2ccccc2)cc1)C(=O)O; 2Nal = N[C@@H](Cc1ccc2ccccc2c1)C(=O)O; hPhe = N[C@@H](CCc1ccccc1)C(=O)O; Boc = CC(C)(C)OC(=O)*

Key:
[1] = target: Human immunodeficiency virus type 1 protease (Human immunodeficiency virus 1, UniProt Q72874); test: Binding affinity to HIV protease
How it was run: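 Continuous fluorometric assay of HIV protease (6.2 nM enzyme) at pH 6.4 with substrate AntThrIleNlePhe(p-NO2)GlnArgNH2. Ki derived assuming pure competitive tight-binding inhibition, by nonlinear least-squares fit to Morrison's tight-binding equation.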

[2] = system: Simian immunodeficiency virus; test: Compound was evaluated for the inhibition of SIV induced syncytia formation; format: functional, organism-based
How it was run: (§1)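 CEM×174 cells pretreated 30 min with serial 2-fold inhibitor dilutions, then infected with cell-free SIVmac251. Fresh inhibitor added at 48 h. CPE scored as multinucleated giant cell appearance after 7-day incubation. IC50 is the concentration giving 50% CPE inhibition versus infected controls. AZT positive control.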

CCRF-CEM [3] = test: Compound was evaluated for the inhibition of HIV infected CEM cells.; format: functional, Homo sapiens
How it was run: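 CEM (CD4+ lymphocyte line) cultures infected with HTLV-IIIb at MOI 0.1. Compound added 1 h before inoculation; peptides re-dosed days 2 and 5 post-infection. Virus-induced CPE quantitated at day 7 by formazan dye. Controls were untreated, infected and compound-only cells. EC50 for 50% CPE inhibition by linear regression. AZT positive control.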

[4] = system: Simian immunodeficiency virus; test: Compound was evaluated at highest concentration (>10 syncytia formation; NA = not active; format: functional, organism-based; how it was run: as §1
CCRF-CEM [5] = test: Compound was evaluated at highest concentration (>10 uM) for the inhibition of HIV infected CEM cells; NA = not active; format: functional, cell-based; details: Homo sapiens
How it was run: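 CEM (CD4+ lymphocyte) cells infected with HTLV-IIIb at MOI 0.1; compound added 1 h before inoculation, with extra doses on days 2 and 5 for metabolically unstable compounds such as peptides. Virus-induced CPE read at day 7 by formazan dye.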

Row | Compound | Ki [1] | other results
1 | CC[C@H](C)[C@H](NC(=O)[C@@H]1CCCN1C[C@@H](O)[C@H](Cc1ccccc1)NC(=O)[C@H](CC(N)=O)NC(=O)[C@H](CC(C)C)NC(=O)[C@H](CO)NC(C)=O)C(=O)N[C@H](C(=O)OC)C(C)C (Ac-SLN[Pheψ(R-CH(OH)CH2N)Pro]IV-OMe) | 0.24 nM | 
2 | CC[C@H](C)[C@H](NC(=O)C1CCCN1C[C@@H](O)[C@H](Cc1ccccc1)NC(=O)[C@H](CC(N)=O)NC(=O)OCc1ccccc1)C(=O)NCCc1ccccn1 (stereo partly drawn) | 71 nM | 
3 | CC[C@H](C)[C@H](NC(=O)C1CCCN1C[C@@H](O)[C@H](Cc1ccccc1)NC(=O)[C@H](CC(N)=O)NC(=O)OCc1ccccc1)C(=O)N[C@@H](Cc1ccccc1)C(=O)NC (stereo partly drawn) | 1.5 nM | IC50 [2]: 4 µM; EC50 (CCRF-CEM [3]): 0.3 µg/mL (≈ 0.375 µM)
4 | CC[C@H](C)[C@H](NC(=O)C1CCCN1C[C@@H](O)[C@H](Cc1ccccc1)NC(=O)[C@H](CC(N)=O)NC(=O)[C@H](Cc1c(I)cc(O)cc1I)NC(=O)OC(C)(C)C)C(=O)N[C@H](C(=O)OC)C(C)C (stereo partly drawn) | 131 nM | 
5 | CC[C@H](C)[C@H](NC(=O)C1CCCN1C[C@@H](O)[C@H](Cc1ccccc1)NC(=O)[C@H](CC(N)=O)NC(=O)[C@H](CC(C)C)NC(=O)[C@H](CO)NC(C)=O)C(=O)N[C@@H](Cc1ccccc1)C(=O)OC (stereo partly drawn) (Ac-SLN[Pheψ(R-CHOHCH2N)ξPro]IF-OMe) | 0.67 nM | 
6 | CC[C@H](C)[C@H](NC(=O)C1CCCN1C[C@@H](O)[C@H](Cc1ccccc1)NC(=O)[C@H](CC(N)=O)NC(=O)[C@H](CCc1ccccc1)NC(=O)OC(C)(C)C)C(=O)N[C@H](C(=O)OC)C(C)C (stereo partly drawn) (Boc-[hPhe]N[Pheψ(R-CHOHCH2N)ξPro]IV-OMe) | 20 nM | 
7 | CC[C@H](C)[C@H](NC(=O)C1CCCN1C[C@@H](O)[C@H](Cc1ccccc1)NC(=O)[C@H](CC(N)=O)NC(=O)OCc1ccccc1)C(=O)N[C@@H](Cc1ccc2ccccc2c1)C(=O)OC (stereo partly drawn) | 1.9 nM | 
8 | CC[C@H](C)[C@H](NC(=O)C1CCCN1C[C@@H](O)[C@H](Cc1ccccc1)NC(=O)[C@H](CC(N)=O)NC(=O)[C@H](CC(C)C)NC(=O)[C@H](CO)NC(C)=O)C(=O)N[C@@H](CCc1ccccc1)C(=O)OC (stereo partly drawn) (Ac-SLN[Pheψ(R-CHOHCH2N)ξPro]I[hPhe]-OMe) | 1.26 nM | 
9 | CC[C@H](C)[C@H](NC(=O)C1CCCN1C[C@@H](O)[C@H](Cc1ccccc1)NC(=O)[C@H](CC(N)=O)NC(=O)[C@H](CC(C)C)NC(=O)[C@H](CO)NC(C)=O)C(=O)N[C@H](C(=O)OC)C(C)C (stereo partly drawn) (Ac-SLN[Pheψ(R-CHOHCH2N)ξPro]IV-OMe) | 0.6 nM | IC50 [4]: Not Active; Inhibition (CCRF-CEM [5]): inactive
10 | CC[C@H](C)[C@H](NC(=O)C1CCCN1C[C@@H](O)[C@H](Cc1ccccc1)NC(=O)[C@H](CC(N)=O)NC(=O)[C@H](CC(C)C)NC(C)=O)C(=O)N[C@H](C(=O)OC)C(C)C (stereo partly drawn) (Ac-LN[Pheψ(R-CHOHCH2N)ξPro]IV-OMe) | 4 nM | 
11 | CC[C@H](C)[C@H](NC(=O)C1CCCN1C[C@@H](O)[C@H](Cc1ccccc1)NC(=O)[C@H](CC(N)=O)NC(=O)OCc1ccccc1)C(=O)N[C@@H](Cc1ccccc1)C(=O)OC (stereo partly drawn) | 1.7 nM | IC50 [2]: 8 µM; EC50 (CCRF-CEM [3]): 0.6 µg/mL (≈ 0.749 µM)
12 | CC[C@H](C)[C@H](NC(=O)C1CCCN1C[C@@H](O)[C@H](Cc1ccccc1)NC(=O)[C@H](CC(N)=O)NC(=O)c1ccc2ccccc2n1)C(=O)N[C@@H](Cc1ccc2ccccc2c1)C(=O)OC (stereo partly drawn) | 0.5 nM | 
13 | CC[C@H](C)[C@H](NC(=O)C1CCCN1C[C@@H](O)[C@H](Cc1ccccc1)NC(=O)[C@H](CC(N)=O)NC(=O)c1ccc2ccccc2n1)C(=O)NCCc1ccccn1 (stereo partly drawn) | 13 nM | IC50 [2]: 4 µM; EC50 (CCRF-CEM [3]): 0.19 µg/mL (≈ 0.248 µM)
14 | CC[C@H](C)[C@H](NC(=O)C1CCCN1C[C@@H](O)[C@H](Cc1ccccc1)NC(=O)[C@H](CC(N)=O)NC(=O)[C@H](Cc1ccc2ccccc2c1)NC(=O)OC(C)(C)C)C(=O)N[C@H](C(=O)OC)C(C)C (stereo partly drawn) (Boc-[2Nal]N[Pheψ(R-CHOHCH2N)ξPro]IV-OMe) | 7.8 nM | 
15 | CC[C@H](C)[C@H](NC(=O)C1CCCN1C[C@@H](O)[C@H](Cc1ccccc1)NC(=O)[C@H](CC(N)=O)NC(=O)[C@H](Cc1ccc(-c2ccccc2)cc1)NC(=O)OC(C)(C)C)C(=O)N[C@H](C(=O)OC)C(C)C (stereo partly drawn) (Boc-[Bip]N[Pheψ(R-CHOHCH2N)ξPro]IV-OMe) | 14 nM | 
16 | CC[C@H](C)[C@H](NC(=O)C1CCCN1C[C@@H](O)[C@H](Cc1ccccc1)NC(=O)[C@H](CC(N)=O)NC(=O)[C@H](Cc1cccc(-c2ccccc2)c1)NC(=O)OC(C)(C)C)C(=O)N[C@H](C(=O)OC)C(C)C (stereo partly drawn) (Boc-[Phe(3-Ph)]N[Pheψ(R-CHOHCH2N)ξPro]IV-OMe) | 6.8 nM | 
17 | CC[C@H](C)[C@H](NC(=O)C1CCCN1C[C@@H](O)[C@H](Cc1ccccc1)NC(=O)[C@H](CC(N)=O)NC(=O)c1ccc2ccccc2n1)C(=O)N[C@@H](Cc1ccccc1)C(=O)NC (stereo partly drawn) | 0.8 nM | IC50 [2]: 4 µM; EC50 (CCRF-CEM [3]): 0.13 µg/mL (≈ 0.158 µM)
18 | CC[C@H](C)[C@H](NC(=O)C1CCCN1C[C@@H](O)[C@H](Cc1ccccc1)NC(=O)[C@H](CC(N)=O)NC(=O)OC(C)(C)C)C(=O)N[C@H](C(=O)OC)C(C)C (stereo partly drawn) | 440 nM | 
19 | CC[C@H](C)[C@H](NC(=O)C1CCCN1C[C@@H](O)[C@H](Cc1ccccc1)NC(=O)[C@H](CC(N)=O)NC(=O)c1ccc2ccccc2n1)C(=O)N[C@@H](Cc1ccccc1)C(=O)OC (stereo partly drawn) | 0.4 nM | 
20 | CC[C@H](C)[C@H](NC(=O)[C@@H]1CCCN1C[C@@H](O)[C@H](Cc1ccccc1)NC(=O)[C@H](CC(N)=O)NC(=O)c1ccc2ccccc2n1)C(=O)N[C@@H](Cc1ccccc1)C(=O)OC | 0.1 nM | 
21 | CC[C@H](C)[C@H](NC(=O)C1CCCN1C[C@@H](O)[C@H](Cc1ccccc1)NC(=O)[C@H](CC(N)=O)NC(=O)OCc1ccccc1)C(=O)N[C@H](C(=O)OC)C(C)C (stereo partly drawn) | 9.7 nM | 
22 | CC[C@H](C)[C@H](NC(=O)C1CCCN1C[C@@H](O)[C@H](Cc1ccccc1)NC(=O)[C@H](CC(N)=O)NC(=O)[C@H](CC(C)C)NC(=O)[C@H](CO)NC(C)=O)C(=O)N[C@@H](Cc1c[nH]c2ccccc12)C(=O)OC (stereo partly drawn) (Ac-SLN[Pheψ(R-CHOHCH2N)ξPro]IW-OMe) | 3.6 nM | 
23 | CC[C@H](C)[C@H](NC(=O)C1CCCN1C[C@@H](O)[C@H](Cc1ccccc1)NC(=O)[C@H](CC(N)=O)NC(=O)[C@H](CC(C)C)NC(=O)OC(C)(C)C)C(=O)N[C@H](C(=O)OC)C(C)C (stereo partly drawn) (Boc-LN[Pheψ(R-CHOHCH2N)ξPro]IV-OMe) | 66 nM | 
24 | CC[C@H](C)[C@H](NC(=O)[C@@H]1CCCN1C[C@@H](O)[C@H](Cc1ccccc1)NC(=O)[C@H](CC(N)=O)NC(=O)OCc1ccccc1)C(=O)N[C@@H](Cc1ccccc1)C(=O)OC | 1 nM | IC50 [2]: 4 µM; EC50 (CCRF-CEM [3]): 0.31 µg/mL (≈ 0.387 µM)
25 | CC[C@H](C)[C@H](NC(=O)C1CCCN1C[C@@H](O)[C@H](Cc1ccccc1)NC(=O)[C@H](CC(N)=O)NC(=O)[C@H](CC(C)C)NC(=O)[C@H](CO)NC(C)=O)C(=O)N[C@@H](Cc1ccc2ccccc2c1)C(=O)OC (stereo partly drawn) (Ac-SLN[Pheψ(R-CHOHCH2N)ξPro]I[2Nal]-OMe) | 5.1 nM | 
26 | CC[C@H](C)[C@H](NC(=O)C1CCCN1C[C@@H](O)[C@H](Cc1ccccc1)NC(=O)[C@H](CC(N)=O)NC(=O)c1ccc2ccccc2n1)C(=O)N[C@H](C(=O)OC)C(C)C (stereo partly drawn) | 2.5 nM | 
